Laboratory results reported in ChEMBL document CHEMBL4706726, “Glucosamine and Its Analogues as Modulators of Amyloid-β Toxicity” (ACS Med Chem Lett, 2021).
The source made the active and inactive calls. No cut-off for these calls is given here.

Tests used:
[1] = biological target: Amyloid-beta precursor protein (Homo sapiens) (UniProt P05067); test: Modulation of human amyloid beta (1 to 42) supramolecular assembly assessed as elongation of amyloid beta42 fibrils at <50 mM measured for 10 days by ThT dye based fluorescence spectrophotometry; settings: filed as modulator, dose mM <50, time 10.0 day
Amyloid-beta precursor protein (Homo sapiens), sequence (P05067 whole entry): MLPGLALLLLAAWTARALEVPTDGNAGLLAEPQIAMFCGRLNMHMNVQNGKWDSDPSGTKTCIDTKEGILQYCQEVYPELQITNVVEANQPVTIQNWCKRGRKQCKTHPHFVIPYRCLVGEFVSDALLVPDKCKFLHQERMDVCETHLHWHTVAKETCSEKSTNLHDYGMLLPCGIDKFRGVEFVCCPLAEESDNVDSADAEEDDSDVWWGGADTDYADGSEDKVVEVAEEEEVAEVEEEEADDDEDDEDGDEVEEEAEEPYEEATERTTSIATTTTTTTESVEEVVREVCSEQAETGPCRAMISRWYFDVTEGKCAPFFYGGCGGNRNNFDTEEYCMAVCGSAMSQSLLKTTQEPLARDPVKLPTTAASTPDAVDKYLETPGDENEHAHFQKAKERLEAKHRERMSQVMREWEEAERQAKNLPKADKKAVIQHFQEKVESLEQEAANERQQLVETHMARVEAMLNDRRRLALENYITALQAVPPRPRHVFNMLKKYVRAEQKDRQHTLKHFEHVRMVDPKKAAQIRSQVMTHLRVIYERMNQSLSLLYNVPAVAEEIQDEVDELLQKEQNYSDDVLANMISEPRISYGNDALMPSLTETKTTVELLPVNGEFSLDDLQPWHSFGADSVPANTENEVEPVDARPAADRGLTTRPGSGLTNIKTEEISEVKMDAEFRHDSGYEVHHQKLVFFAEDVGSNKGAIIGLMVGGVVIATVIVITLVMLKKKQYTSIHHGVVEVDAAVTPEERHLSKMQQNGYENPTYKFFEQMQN
Summary of the method: (§1)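 Aβ42 aggregation kinetics followed for 10 days by thioflavin-T fluorescence, which reports parallel β-sheets. Each monosaccharide tested at several concentrations from 250 μM up to 50 mM.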

[2] = biological target: Amyloid-beta precursor protein (Homo sapiens) (UniProt P05067); test: Modulation of human amyloid beta (1 to 42) supramolecular assembly assessed as elongation of amyloidbeta42 fibrils at 50 mM measured for 10 days by ThT dye based fluorescence spectrophotometry; settings: time 10.0 day; summary of the method: as §1
[3] = biological target: Amyloid-beta precursor protein (Homo sapiens) (UniProt P05067); test: Modulation of human amyloid beta (1 to 42) supramolecular organization assessed as reduction in 6E10 epitope binding site structure at 1 mM measured for 1 to 5 days by Western blot analysis; settings: filed as modulator, time 1-5 day
Summary of the method: (§2)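 Aβ42 (25 μM) incubated with monosaccharide (1 mM) for 1 or 5 days; assemblies detected by Western blot with antibody 6E10 and quantified by relative densitometry against Aβ42 alone; error bars SD.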

[4] = biological target: Amyloid-beta precursor protein (Homo sapiens) (UniProt P05067); test: Modulation of human amyloid beta (1 to 42) supramolecular organization assessed as reduction in antiparallel beta-sheets characteristic of cytotoxic Abeta42 aggregates at 1 mM measured for 5 days by CD spectrometry; settings: filed as modulator, time 5.0 day
Summary of the method: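 Aβ42 secondary structure followed by circular dichroism over 1 and 5 days, with 1 mM of each monosaccharide present. Loss of antiparallel β-sheet was scored against 25 μM Aβ42 control. Error bars SD.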

SH-SY5Y [5] = test: Cytotoxicity against human SH-SY5Y cells assessed as reduction in cell viability at 1 mM measured after 1 day by alamar blue assay; assay type: cell-based; settings: 24 h, 1000 µM
Summary of the method: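 SH-SY5Y neuroblastoma cells exposed to each monosaccharide (1 mM) under cell culture conditions without Aβ42. Viability screened for cytotoxicity.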

SH-SY5Y [6] = test: Neuroprotective activity against Abeta-42-induced cytotoxicity in human SH-SY5Y cells assessed as increase in cell viability at 1 mM measured upto 5 days by alamar blue assay; assay type: functional, cell-based; settings: time day <=5
Summary of the method: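 SH-SY5Y cells incubated with Aβ42 plus each monosaccharide (1 mM) for 5 h, 24 h and 5 days. Cell viability measured at each time.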

[7] = biological target: Amyloid-beta precursor protein (Homo sapiens) (UniProt P05067); test: (§3) Modulation of amyloid beta (1 to 42) supramolecular organization in human SH-SY5Y cells assessed as inhibition of Abeta42-induced disruption of cell membrane by measuring reduction in Ca2+ influx at 1 mM incubated for 24 hrs by Fluo-3AM dye based scanning confocal fluorescence microscopy relative to control; settings: filed as modulator
Summary of the method: (§4)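 SH-SY5Y cells cultured 24 h with Aβ42 (25 μM) plus each monosaccharide (1 mM). Intracellular free Ca2+ imaged by fluorescence using Fluo3-AM […] as Ca2+ probes. Controls were cells cultured without Aβ42 and monosaccharide.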

[8] = biological target: Amyloid-beta precursor protein (Homo sapiens) (UniProt P05067); test: as §3, with “[…]” for “Fluo-3AM”; settings: filed as modulator; summary of the method: as §4
[9] = biological target: Amyloid-beta precursor protein (Homo sapiens) (UniProt P05067); test: Modulation of amyloid beta (1 to 42) supramolecular organization in human SH-SY5Y cells assessed as reduction in AChE activity at 1 mM incubated for 1 day; assay type: cell-based; settings: filed as modulator
Summary of the method: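 SH-SY5Y neuroblastoma cells exposed to Aβ42 with monosaccharide (1 mM); cellular AChE activity read after 1 day of incubation.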

[10] = biological target: Amyloid-beta precursor protein (Homo sapiens) (UniProt P05067); test: Modulation of amyloid beta (1 to 42) supramolecular organization in human SH-SY5Y cells assessed as reduction in insulin resistance by measuring reduction in Abeta-42-induced IRS1 phosphorylation at Ser612 residue at 1 mM incubated for 1 hr by immunoblot analysis; assay type: cell-based; settings: filed as modulator
Summary of the method: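 SH-SY5Y cells cultured 1 h in medium with 10% FBS and no added insulin, with or without Aβ42 (25 μM) and each monosaccharide. IRS1 phosphorylation at S612 quantified by expression analysis. Parallel runs supplemented with 5 nM insulin.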

[11] = biological target: Amyloid-beta precursor protein (Homo sapiens) (UniProt P05067); test: Modulation of amyloid beta (1 to 42) supramolecular organization in human SH-SY5Y cells assessed as reduction in insulin resistance by measuring increase in AKT1 phosphorylation phosphorylation at Ser473 residue at 1 mM incubated for 1 hr by immunoblot analysis; assay type: cell-based; settings: filed as modulator
Summary of the method: (§5)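 SH-SY5Y cells in medium with 10% FBS, no added insulin, cultured 1 h with Aβ42 (25 μM) with or without monosaccharide (1 mM); protein expression read by immunoblot.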

[12] = biological target: Amyloid-beta precursor protein (Homo sapiens) (UniProt P05067); test: Modulation of amyloid beta (1 to 42) supramolecular organization in human SH-SY5Y cells assessed as reduction in inflammation by measuring decrease in Abeta-42-induced ANXA1 expression at 1 mM incubated for 1 hr by immunoblot analysis; assay type: cell-based; settings: filed as modulator; summary of the method: as §5
[13] = biological target: Amyloid-beta precursor protein (Homo sapiens) (UniProt P05067); test: Modulation of amyloid beta (1 to 42) supramolecular organization in human SH-SY5Y cells assessed as reduction in insulin resistance by measuring reduction in Abeta-42-induced IRS1 phosphorylation at Ser612 residue at 1 mM incubated for 1 hr in presence of insulin by immunoblot analysis; assay type: cell-based; settings: filed as modulator
Summary of the method: (§6)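 SH-SY5Y cells in medium with 10% FBS plus 5 nM insulin, cultured 1 h with Aβ42 (25 μM) with or without monosaccharide (1 mM); protein expression read by immunoblot.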

[14] = biological target: Amyloid-beta precursor protein (Homo sapiens) (UniProt P05067); test: Modulation of amyloid beta (1 to 42) supramolecular organization in human SH-SY5Y cells assessed as reduction in inflammation by measuring decrease in Abeta-42-induced ANXA1 expression at 1 mM incubated for 1 hr in presence of insulin by immunoblot analysis; assay type: cell-based; settings: filed as modulator; summary of the method: as §6
[15] = biological target: Amyloid-beta precursor protein (Homo sapiens) (UniProt P05067); test: Modulation of human amyloid beta (1 to 42) supramolecular organization assessed as reduction in amount of cytotoxic Abeta42 oligomers at 1 mM measured for 1 to 5 days by Western blot analysis; settings: filed as modulator, time 1-5 day; summary of the method: as §2
[16] = biological target: Amyloid-beta precursor protein (Homo sapiens) (UniProt P05067); test: Modulation of human amyloid beta (1 to 42) supramolecular organization at 0.4 mM by dynamic light scattering based analysis; settings: filed as modulator
[17] = biological target: Amyloid-beta precursor protein (Homo sapiens) (UniProt P05067); test: Modulation of human amyloid beta (1 to 42) supramolecular organization assessed as prevalence of Abeta42 fibrils with parallel beta-sheets at 1 mM incubated for 5 days by ATR-FITR analysis; settings: time 5.0 day

SMILES | Activity [1] | Activity [2] | Activity [3] | Activity [4] | Activity (SH-SY5Y [5]) | Activity (SH-SY5Y [6]) | inhibition [7] | inhibition [8] | Activity [9] | Activity [10] | Activity [11] | Activity [12] | Activity [13] | Activity [14] | Activity [15] | Activity [16] | Activity ([17]; filed as modulator) | Activity [17]
N[C@@H]1[C@@H](O)[C@H](O)[C@@H](COS(=O)(=O)O)O[C@H]1O | Active | inactive | Active | Active | Non-Toxic | Active | 41% | 60% | Active | Active | Active | Active | Active | Active | Active | Active | Active | –
N[C@@H]1[C@@H](O)[C@H](O)[C@@H](CO)O[C@H]1O | Active | inactive | – | Active | Non-Toxic | Active | – | – | – | – | – | – | – | – | – | Active | – | inactive
N[C@@H]1[C@@H](O)[C@H](O)[C@@H](COP(=O)(O)O)O[C@H]1O | Active | inactive | Active | Active | Non-Toxic | Active | Active | Active | – | Active | Active | Active | Active | Active | – | Active | Active | –
CC(=O)N[C@H]1C(O)O[C@H](CO)[C@@H](O)[C@@H]1O (some centres not stated) | Active | inactive | – | Active | Non-Toxic | Active | – | – | – | Active | – | – | – | – | – | Active | – | inactive
